Tests used:
[1] = Antagonist activity at AMPA receptor in rat […] granule cells assessed as inhibition of kainate-induced calcium uptake after 30 mins; assay type: functional, cell-based; conditions: 0.5 h
How it was run: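 Primary rat cerebellar granule neurons, preincubated 30 min with compounds in BSS (pH 7.3), then exposed at room temperature to 100 µM kainate in BSS with 10 µM glycine, 0.5 mM dithiothreitol and 45Ca2+ for 10 min. Washed with ice-cold BSS containing 5 mM EGTA, lysed in 0.6% Triton X-100, radioactivity counted. IC50 representative of three experiments.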

[2] = Displacement of [3H]CP-526427 from AMPA receptor in Sprague-Dawley rat fore brain by radioligand binding assay
How it was run: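 Adult male Sprague-Dawley forebrain membranes at 0.5 mg protein/mL in 50 mM Tris·HCl pH 7.4. Compounds at various concentrations with 3 nM [3H]CP-526,427, 20 min at 30 °C. Filtration onto glass fiber filters, scintillation counting. Nonspecific binding taken with 10 µM unlabeled CP-526,427 or CP-465,022. Positive control was CP-465,022.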

Neuron = experiment: Inhibition of kainate-induced C57BL/6N mouse hippocampal neurons excitotoxicity after 48 hrs by MTT assay; assay type: functional, tissue-based; conditions: Hippocampus
How it was run: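 E13 C57BL/6N mouse hippocampal cultures were given 30 µM kainate with the test compound at graded concentrations, in medium without glutamate. Exposure was 48 h at 37 °C. Viability was measured by MTT conversion (absorbance 570 nm), relative to untreated cells. IC50 values are representative of three independent experiments.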

[3] = Excitotoxicity against C57BL/6N mouse hippocampal neurons after 48 hrs by MTT assay; assay type: tissue-based; conditions: Neuron, Hippocampus
How it was run: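 Primary hippocampal cultures from E13 C57BL/6N mouse embryos were grown on poly-L-lysine in Neurobasal/B27/BDNF medium. At 7 DIV they were exposed to kainate (5–500 µM) for 48 h at 37 °C, 5% CO2. Viability was read by MTT (4 h, absorbance 570 nm) as % of untreated cells. Five–six experiments, each in duplicate.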

SMILES | IC50 [1] | IC50 [2] | IC50 (Neuron) | EC50 [3] | Activity (Neuron)
COc1cc(C2=NNC(=O)Cc3cc4c(cc32)OCCO4)ccc1N | 12 µM | 81.1 µM | – | – | –
CCC1C(=O)NN=C(c2ccc(N)c(C)c2)c2cc3c(cc21)OCO3 (stereo not drawn) | 4.34 µM | 15.6 µM | – | – | –
Cc1cc(C2=NNC(=O)C(C)c3cc4c(cc32)OCCO4)ccc1N (stereo not drawn) | 1.23 µM | 4.5 µM | – | – | –
CNC(=O)N1N=C(c2ccc(N)cc2)c2cc3c(cc2C(C)C1=O)OCO3 (stereo not drawn) | 15.8 µM | 4.01 µM | – | – | –
Nc1ccc(C2=NNC(=O)Cc3cc4c(cc32)OCCO4)cc1Cl | 2 µM | 2.05 µM | – | – | –
NS(=O)(=O)c1cccc2c1c([N+](=O)[O-])cc1nc(O)c(O)nc12 [NBQX] | – | – | 11.9 µM | – | –
CC1C(=O)NN=C(c2ccc(N)cc2)c2cc3c(cc21)OCCO3 (stereo not drawn) | – | 6.96 µM | – | – | –
C=C(C)[C@H]1CN[C@H](C(=O)O)[C@H]1CC(=O)O [KAINIC ACID] | – | – | – | 17.3 µM | –
Cc1cc(C2=NNC(=O)Cc3cc4c(cc32)OCO4)ccc1N | 2.5 µM | 6.3 µM | – | – | –
Cc1cc(C2=NNC(=O)Cc3cc4c(cc32)OCCO4)cc(C)c1N | > 100 µM | > 100 µM | – | – | –
CNC(=O)N1N=C(c2ccc(N)cc2)c2cc3c(cc2CC1=O)OCCO3 | 5.4 µM | 7.78 µM | – | – | –
Nc1ccc(C2=NNC(=O)C(Cc3ccccc3)c3cc4c(cc32)OCO4)cc1 (stereo not drawn) | – | > 100 µM | – | – | –
Nc1ccc(C2=NNC(=O)Cc3cc4c(cc32)OCO4)cc1 | 12 µM | 32 µM | – | – | –
CC1C(=O)NN=C(c2ccc(N)c(Cl)c2)c2cc3c(cc21)OCCO3 (stereo not drawn) | 18 µM | 21.6 µM | – | – | –
CC1C(=O)NN=C(c2ccc(N)c(Cl)c2)c2cc3c(cc21)OCO3 (stereo not drawn) | 7 µM | 11.4 µM | – | – | –
CC(=O)N1N=C(c2ccc(N)cc2)c2cc3c(cc2C[C@H]1C)OCO3 | – | – | – | – | Dose-dependent effect
Cc1cc(C2=NNC(=O)Cc3cc4c(cc32)OCCO4)ccc1N | 6.4 µM | 1.84 µM | 1.6 µM | – | –
CCC1C(=O)NN=C(c2ccc(N)cc2)c2cc3c(cc21)OCO3 (stereo not drawn) | 17.1 µM | 8.37 µM | – | – | –
Nc1ccc(C2=NNC(=O)Cc3cc4c(cc32)OCCO4)cc1 | 2.9 µM | 9 µM | – | – | –
COc1cc(C2=NNC(=O)Cc3cc4c(cc32)OCO4)ccc1N | 31 µM | > 100 µM | – | – | –
CNC(=O)N1N=C(c2ccc(N)cc2)c2cc3c(cc2CC1=O)OCO3 | 11 µM | 12 µM | – | – | –
Cc1cc(C2=NNC(=O)C(C)c3cc4c(cc32)OCO4)ccc1N (stereo not drawn) | 18.8 µM | 9.62 µM | – | – | –
CC1C(=O)NN=C(c2ccc(N)cc2)c2cc3c(cc21)OCO3 (stereo not drawn) | 12 µM | 12.9 µM | – | – | –
CC1=NN=C(c2ccc(N)cc2)c2cc3c(cc2C1)OCO3 [GYKI-52466] | 22 µM | 12.6 µM | 10.8 µM | – | –
Cc1cc(C2=NNC(=O)Cc3cc4c(cc32)OCO4)cc(C)c1N | > 100 µM | > 100 µM | – | – | –
CNC(=O)N1N=C(c2ccc(N)cc2)c2cc3c(cc2C[C@H]1C)OCO3 | – | – | – | – | Dose-dependent effect

From ChEMBL document CHEMBL1144659, “Structure-activity study of 2,3-benzodiazepin-4-ones noncompetitive AMPAR antagonists: identification of the 1-(4-amino-3-methylphenyl)-3,5-dihydro-7,8-ethylenedioxy-4H-2,3-benzodiazepin-4-one as neuroprotective agent” (Bioorg Med Chem, 2008)
